# Published values from different studies.
# Compare with care: the assays were run in different laboratories.
# Target: Alpha-glucosidase MAL12 (MAL12, Saccharomyces cerevisiae S288c, UniProt P53341)
# Read-out: enzyme activity
# Mode: inhibitor
technique,pH,IC50 [µM],Compound
absorbance,,54.6,Cc1ccc(-c2nc3ncnn3c(-c3ccc(Cl)cc3)c2N)cc1
absorbance,,359,CC(=O)C1=C(C)n2c(=O)c3ccccc3c(=O)n2C1c1cn(-c2ccccc2)nc1-c1ccc(Cl)cc1 (stereo not shown)
absorbance,,82.5,Nc1c(-c2ccccc2)nc2ncnn2c1-c1cccc(Cl)c1
absorbance,pH 6.9,1.5,C[C@H]1CN(C(=O)Nc2ccc(C(F)(F)F)cc2)CCN1c1ccnc(Nc2ccc(Cl)c(OCc3ccccc3)c2)n1
absorbance,,89.3,COc1ccc(-c2c(N)c(-c3ccc(C)cc3)nc3ncnn23)cc1
absorbance,,353,CC1(C)CC(=O)C2=C(C1)n1c(=O)c3ccccc3c(=O)n1C2c1cn(-c2ccccc2)nc1-c1ccc(Br)cc1 (stereo not shown)
,,2.6,CCCCCCCCCCCC(=O)OCC(C)(C)CC1=C(O)C(=O)c2ccccc2C1=O
absorbance,,74.2,CC1(C)CC(=O)C2=C(C1)n1c(=O)c3ccccc3c(=O)n1C2c1cn(-c2ccccc2)nc1-c1ccccc1 (stereo not shown)
absorbance,pH 6.9,1.69,C[C@H]1CN(C(=O)Nc2ccc(C(F)(F)F)cc2)CCN1c1ccnc(Nc2ccc(Cl)c(Cl)c2)n1
absorbance,pH 6.8,1570,COc1cc(/C=C/c2ccc(O)cc2)cc(OC)c1
absorbance,,229,COc1ccc(-c2nn(-c3ccccc3)cc2C2C3=C(CC(C)(C)CC3=O)n3c(=O)c4ccccc4c(=O)n32)cc1 (stereo not shown)
absorbance,pH 6.9,2.08,C[C@@H]1CN(C(=O)Nc2ccc(C(F)(F)F)cc2)CCN1c1ccnc(Nc2ccc(Cl)c(O)c2)n1
absorbance,,282,Cc1ccc(-c2nn(-c3ccccc3)cc2C2C3=C(CC(C)(C)CC3=O)n3c(=O)c4ccccc4c(=O)n32)cc1 (stereo not shown)
absorbance,pH 6.9,1.82,C[C@H]1CN(C(=O)Nc2ccc(C(F)(F)F)cc2)CCN1c1ccnc(Nc2ccc(F)cc2)n1
absorbance,,120,COc1ccc(-c2nc3ncnn3c(-c3cccs3)c2N)cc1
,,> 200,CC(C)(CO)CC1=C(O)C(=O)c2ccccc2C1=O
